What was measured:
[1] = molecular target: T1, NAD-dependent protein deacetylase sirtuin-1 (Homo sapiens) (UniProt Q96EB6); assay: Activation of human SIRT1 expressed in Escherichia coli BL21Start assessed as concentration required to increase 50% enzyme activity by mass spectrometry assay
T1 sequence (whole entry): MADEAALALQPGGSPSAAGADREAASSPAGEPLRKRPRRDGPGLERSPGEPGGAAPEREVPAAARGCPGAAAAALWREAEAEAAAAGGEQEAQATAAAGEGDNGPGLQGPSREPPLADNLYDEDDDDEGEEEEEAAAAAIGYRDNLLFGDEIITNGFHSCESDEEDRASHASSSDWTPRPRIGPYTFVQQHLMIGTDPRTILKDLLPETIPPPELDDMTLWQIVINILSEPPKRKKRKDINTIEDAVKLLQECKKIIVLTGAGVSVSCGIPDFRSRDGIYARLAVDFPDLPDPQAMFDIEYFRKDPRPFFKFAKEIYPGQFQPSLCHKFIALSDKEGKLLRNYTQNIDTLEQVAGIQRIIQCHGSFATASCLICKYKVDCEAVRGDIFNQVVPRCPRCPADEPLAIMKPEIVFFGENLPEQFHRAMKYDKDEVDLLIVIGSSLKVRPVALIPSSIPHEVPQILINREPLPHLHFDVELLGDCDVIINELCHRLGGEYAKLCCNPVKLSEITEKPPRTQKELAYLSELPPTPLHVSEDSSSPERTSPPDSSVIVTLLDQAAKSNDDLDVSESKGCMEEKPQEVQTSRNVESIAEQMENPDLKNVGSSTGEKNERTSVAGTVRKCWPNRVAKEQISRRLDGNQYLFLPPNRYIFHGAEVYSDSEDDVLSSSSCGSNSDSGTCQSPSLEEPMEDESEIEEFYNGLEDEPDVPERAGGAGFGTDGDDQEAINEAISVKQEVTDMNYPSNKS
Procedure, shortened: (§1)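 Truncated SIRT1 was expressed in E. coli BL21Start (DE3) and purified on Ni2+ chelate. Reaction: 10 nM enzyme, 0.5 µM biotinylated, fluorophore-tagged p53-derived 20-mer acetyl-lysine peptide and 120 µM NAD+, in 50 mM Tris-acetate pH 8 with NaCl, KCl, MgCl2, 5 mM DTT and 0.05% BSA; DMSO vehicle; 25 min at 25 °C. Stopped with formic acid/nicotinamide; acetylated versus deacetylated peptide read by mass spectrometry. EC1.5 is the concentration raising activity by 50%, the mean of three titration curves.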

[2] = molecular target: T1, NAD-dependent protein deacetylase sirtuin-1 (Homo sapiens); assay: Activation of human SIRT1 expressed in Escherichia coli BL21Start assessed as maximum activation of enzyme activity by mass spectrometry assay; procedure, shortened: as §1
[3] = Solubility in water; assay type: physicochemical
[4] = Metabolic stability in mouse microsomes assessed as half life; assay type: ADME, Microsome
[5] = Metabolic stability in human microsomes assessed as half life; assay type: ADME, Microsome
[6] = Solubility in buffer at pH 7.4 by HPLC method; assay type: physicochemical
Procedure, shortened: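 Kinetic solubility was measured in pH 7.4 buffer by HPLC.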

[7] = Oral bioavailability in C57BL/6 mouse at 100 mg/kg; assay type: ADME, organism-based; details: in vivo
Procedure, shortened: (§2)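 Male C57BL/6 mice (18-22 g; 3 per dose group per time point), given 100 mg/kg po as the hydrochloride salt in 2% HPMC + 0.2% DOSS, or 10 mg/kg iv by tail vein in 10% ethanol/40% polyethylene glycol/50% H2O. Plasma was taken at 5, 30, 120 and 360 min after dosing and drug levels were measured.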

[8] = Cmax in C57BL/6 mouse at 100 mg/kg, po or 10 mg/kg, iv; assay type: ADME, organism-based; details: in vivo; procedure, shortened: as §2
[9] = Terminal half life in C57BL/6 mouse at 100 mg/kg, po or 10 mg/kg, iv; assay type: ADME, organism-based; details: in vivo, read-out: beta t1/2 (converted); procedure, shortened: as §2
[10] = AUC in C57BL/6 mouse at 100 mg/kg, po or 10 mg/kg, iv; assay type: ADME, organism-based; details: plasma; procedure, shortened: as §2

Structure (SMILES) | Activity [1] [µM] | Activity [2] [%] | other results
O=C(Nc1ccccc1-c1cn2c(CN3CCNCC3)csc2n1)c1cccc2cccnc12 | 45 | 208 | 
COc1cc(C(=O)Nc2ccccc2-c2cn3ccsc3n2)cc(OC)c1OC | 2.5 | 272 | solubility [3]: < 100 µg/mL; half-life [4]: 0.0833 h; half-life [5]: 0.167 h
O=C(Cc1ccccc1)Nc1ccccc1-c1cn2c(CN3CCNCC3)csc2n1 | 14 | 130 | 
COc1cc(C(=O)Nc2ccccc2-c2cn3c(CN4CCNCC4)csc3n2)cc(OC)c1OC | 1.8 | 271 | solubility [3]: > 10000 µg/mL; solubility [6]: > 100 µM; half-life [4]: > 5 h; half-life [5]: 1.87 h; bioavailability [7]: 40%; Cmax [8]: 14 µM; half-life [9]: 6 h; AUC [10]: 45000 ng·h/mL
COc1cccc(C(=O)Nc2ccccc2-c2cn3c(CN4CCNCC4)csc3n2)c1 | 3.7 | 928 | 
O=C(Nc1ccccc1-c1cn2c(CN3CCNCC3)csc2n1)c1cccc(OC(F)(F)F)c1 | 0.9 | 665 | 
O=C(Nc1ccccc1-c1cn2c(CN3CCNCC3)csc2n1)c1cccc(SC(F)F)c1 | 0.51 | 808 | 
COc1cc(C(=O)Nc2ccccc2-c2cn3cc(CN4CCNCC4)sc3n2)cc(OC)c1OC | 3.2 | 257 | 
O=C(Nc1ccccc1-c1cn2c(CN3CCNCC3)csc2n1)c1cc2ccccc2o1 | 0.61 | 381 | 
O=C(Nc1ccccc1-c1cn2c(CN3CCNCC3)csc2n1)C1CCCC1 | 130 | 383 | 
COc1cc(C(=O)Nc2cccc(-c3cn4ccsc4n3)c2)cc(OC)c1OC | 7.5 | 380 | 
COc1ccc(C(=O)Nc2ccccc2-c2cn3c(CN4CCNCC4)csc3n2)cc1OC | 4.5 | 406 | 
O=C(Nc1ccccc1-c1cn2c(CN3CCNCC3)csc2n1)c1ccccc1 | 25 | 322 | 
O=C(Nc1ccccc1-c1cn2c(CN3CCNCC3)csc2n1)c1cnc2ccccc2c1 | 0.68 | 301 | 
Oc1ccc(/C=C/c2cc(O)cc(O)c2)cc1 | 48 | 250 | 
COc1cc(F)cc(C(=O)Nc2ccccc2-c2cn3c(CN4CCNCC4)csc3n2)c1 | 2.1 | 662 | 
O=C(Nc1ccccc1-c1cn2c(CN3CCNCC3)csc2n1)c1cnccn1 | 1.7 | 270 | 
O=C(Nc1ccccc1-c1cn2c(CN3CCNCC3)csc2n1)c1ccc2ccccc2n1 | 0.99 | 440 | 
COc1cc(C(=O)Nc2ccccc2-c2cn3cc(CN(C)C)sc3n2)cc(OC)c1OC | 4.8 | 295 | 
O=C(Nc1ccccc1-c1cn2c(CN3CCNCC3)csc2n1)c1ccc2c(c1)OCO2 | 4.9 | 332 | 
COc1ccc(C(=O)Nc2ccccc2-c2cn3c(CN4CCNCC4)csc3n2)cc1F | 6.2 | 619 | 
O=C(Nc1ccccc1-c1cn2c(CN3CCNCC3)csc2n1)c1cc2ccccc2s1 | 24 | 253 | 
COc1ccc(C(=O)Nc2ccccc2-c2cn3c(CN4CCNCC4)csc3n2)c(OC)c1 | 31 | 197 | 
O=C(Nc1ccccc1-c1cn2c(CN3CCNCC3)csc2n1)c1ccc2occc2c1 | 6.9 | 380 | 
COc1cc(C(=O)Nc2cccc(-c3nc4ncccc4o3)c2)cc(OC)c1OC | 11 | 388 | 
COc1cc(C(=O)Nc2ccccc2-c2cn3c(CN(C)C)csc3n2)cc(OC)c1OC | 1.9 | 270 | 

— ChEMBL document CHEMBL1140923, “Discovery of imidazo[1,2-b]thiazole derivatives as novel SIRT1 activators” (J Med Chem, 2009)
